From PubChem BioAssay AID624022 (Broad Institute, 2012) come the findings set out here.

The target of this experiment is Scavenger receptor class B member 1 (Mus musculus) (UniProt Q61009). Nature of the experiment: inhibitors of SR-BI-mediated HDL cholesteryl ester uptake, dose response, orthogonal assay for SR-BI HDL uptake inhibitor project, cell-based, wild-type CHO mSR-BI, scintillation, powder samples (AID 624022). Particulars: CHO mSR-BI cells, [3H]CE-HDL uptake. The method, boiled down:
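Test system: LDL receptor-deficient CHO cells overexpressing mouse SR-BI; signal: scintillation counting; probe or stimulus: [3H]cholesteryl ester-HDL; timing: 1 h compound pretreatment, then 2 h uptake, 37 °C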

Chain of Scavenger receptor class B member 1 (Mus musculus) (Q61009 whole entry, looked up): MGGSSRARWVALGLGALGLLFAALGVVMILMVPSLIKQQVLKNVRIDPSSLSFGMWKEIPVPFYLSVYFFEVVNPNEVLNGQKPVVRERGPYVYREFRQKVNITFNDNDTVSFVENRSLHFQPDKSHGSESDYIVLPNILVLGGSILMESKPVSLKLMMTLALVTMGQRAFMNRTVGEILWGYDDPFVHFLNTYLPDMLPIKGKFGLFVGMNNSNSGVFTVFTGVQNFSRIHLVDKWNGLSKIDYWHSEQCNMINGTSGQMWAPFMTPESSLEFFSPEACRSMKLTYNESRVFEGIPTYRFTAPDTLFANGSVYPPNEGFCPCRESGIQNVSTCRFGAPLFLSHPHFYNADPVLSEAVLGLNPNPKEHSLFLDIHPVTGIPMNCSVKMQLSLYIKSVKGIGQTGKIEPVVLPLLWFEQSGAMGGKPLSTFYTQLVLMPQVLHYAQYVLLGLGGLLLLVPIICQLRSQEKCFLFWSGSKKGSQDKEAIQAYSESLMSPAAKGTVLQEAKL

One may read the IC50 as the midpoint of a concentration-inhibition curve. Regarding `CC(C)NC(=O)Nc1ccc2c(c1)C(=O)N([C@H](C)CO)C[C@@H](C)[C@H](CN(C)S(=O)(=O)c1ccc(Cl)cc1)O2`, the IC50 was 500 nM.
